From PMC2229513 (The Journal of General Physiology, 2001)
Substitutions are numbered along the chain they refer to. Where two headings read alike, the source gives them in different places.

Assays:
ENaC wt [1] = target: T1, ENaC wt (Rattus norvegicus, UniProt P37089+P37090+P37091); experiment: Effect of extracellular MTSEA on INa; format: cell-based; details: 2-min extracellular application of 2.5 mM MTSEA
T1 sequence (P37089 1-698): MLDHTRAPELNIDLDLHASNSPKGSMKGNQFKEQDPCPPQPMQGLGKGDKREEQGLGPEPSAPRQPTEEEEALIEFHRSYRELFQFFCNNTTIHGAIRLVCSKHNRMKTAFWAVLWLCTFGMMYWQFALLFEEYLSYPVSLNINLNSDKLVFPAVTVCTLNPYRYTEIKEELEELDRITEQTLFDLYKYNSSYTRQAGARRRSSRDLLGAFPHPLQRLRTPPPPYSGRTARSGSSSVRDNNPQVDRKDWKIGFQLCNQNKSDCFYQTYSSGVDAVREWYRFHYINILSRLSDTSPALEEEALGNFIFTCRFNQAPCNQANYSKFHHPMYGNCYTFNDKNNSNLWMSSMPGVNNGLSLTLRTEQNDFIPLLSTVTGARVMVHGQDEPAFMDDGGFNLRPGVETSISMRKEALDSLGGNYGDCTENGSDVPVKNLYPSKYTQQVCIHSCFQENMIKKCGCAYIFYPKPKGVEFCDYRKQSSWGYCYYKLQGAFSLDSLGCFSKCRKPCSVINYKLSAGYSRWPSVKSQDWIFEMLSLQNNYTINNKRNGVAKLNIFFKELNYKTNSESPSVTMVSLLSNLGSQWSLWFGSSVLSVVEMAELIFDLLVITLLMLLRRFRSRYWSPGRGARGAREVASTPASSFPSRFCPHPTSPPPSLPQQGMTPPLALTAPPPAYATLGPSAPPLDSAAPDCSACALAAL
T1 sequence (P37090 1-638): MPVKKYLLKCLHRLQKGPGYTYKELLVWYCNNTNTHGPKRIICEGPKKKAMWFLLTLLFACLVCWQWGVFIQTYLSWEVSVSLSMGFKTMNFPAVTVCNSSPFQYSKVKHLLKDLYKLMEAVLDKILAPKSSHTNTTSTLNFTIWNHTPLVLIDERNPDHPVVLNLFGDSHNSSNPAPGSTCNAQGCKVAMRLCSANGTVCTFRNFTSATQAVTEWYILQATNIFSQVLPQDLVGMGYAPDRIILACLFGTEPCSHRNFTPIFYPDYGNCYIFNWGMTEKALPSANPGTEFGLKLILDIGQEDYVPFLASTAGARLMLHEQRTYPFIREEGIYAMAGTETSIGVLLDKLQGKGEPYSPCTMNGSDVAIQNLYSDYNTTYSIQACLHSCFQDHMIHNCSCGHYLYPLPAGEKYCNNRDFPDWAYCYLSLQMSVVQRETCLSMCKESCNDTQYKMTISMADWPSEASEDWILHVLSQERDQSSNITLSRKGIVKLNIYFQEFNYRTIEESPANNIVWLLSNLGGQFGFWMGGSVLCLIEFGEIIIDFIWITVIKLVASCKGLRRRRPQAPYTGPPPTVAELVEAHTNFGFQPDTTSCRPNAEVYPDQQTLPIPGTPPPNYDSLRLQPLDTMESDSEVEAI
T1 sequence (P37091 1-650): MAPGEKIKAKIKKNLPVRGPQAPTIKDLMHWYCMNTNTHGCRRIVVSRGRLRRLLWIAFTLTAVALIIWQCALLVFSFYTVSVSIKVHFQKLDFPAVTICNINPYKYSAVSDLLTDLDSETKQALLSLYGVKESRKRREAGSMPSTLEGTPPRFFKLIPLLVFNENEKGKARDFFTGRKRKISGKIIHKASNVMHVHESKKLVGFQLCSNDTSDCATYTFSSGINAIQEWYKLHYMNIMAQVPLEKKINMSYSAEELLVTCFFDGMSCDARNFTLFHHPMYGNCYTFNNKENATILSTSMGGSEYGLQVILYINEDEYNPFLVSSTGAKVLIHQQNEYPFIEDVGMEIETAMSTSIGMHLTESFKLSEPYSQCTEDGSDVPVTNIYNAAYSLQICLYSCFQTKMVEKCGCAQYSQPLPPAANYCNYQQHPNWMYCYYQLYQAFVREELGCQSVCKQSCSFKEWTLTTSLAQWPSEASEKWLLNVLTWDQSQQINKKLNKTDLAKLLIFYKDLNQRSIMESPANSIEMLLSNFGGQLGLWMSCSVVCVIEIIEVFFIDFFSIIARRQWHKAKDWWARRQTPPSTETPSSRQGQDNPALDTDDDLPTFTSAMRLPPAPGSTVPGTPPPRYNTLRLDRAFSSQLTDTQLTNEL
Method in brief: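 Two-electrode voltage clamp was run on Xenopus oocytes 16–48 h after injecting rat αβγ ENaC cRNAs (100 nl, 100 ng/μl total). INa was the current sensitive to 100 μM amiloride. Aqueous MTSEA stock was made fresh, kept on ice and diluted into bath immediately before use.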

αE598A ENaC mutant = target: T2, αE598A ENaC mutant (Rattus norvegicus, UniProt P37089+P37090+P37091, E598A); experiment: Amiloride block of αE598A mutant; format: cell-based
T2 sequence (P37089 1-698 E598A): T1 sequence (P37089 1-698) with E598A
T2 sequence (P37090 1-638): T1 sequence (P37090 1-638)
T2 sequence (P37091 1-650): T1 sequence (P37091 1-650)

αS589H ENaC mutant = target: T3, αS589H ENaC mutant (Rattus norvegicus, UniProt P37089+P37090+P37091, S589H); format: cell-based
T3 sequence (P37089 1-698 S589H): T1 sequence (P37089 1-698) with S589H
T3 sequence (P37090 1-638): T1 sequence (P37090 1-638)
T3 sequence (P37091 1-650): T1 sequence (P37091 1-650)
Method in brief: (§1)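 Stage V–VI Xenopus oocytes were pressure-injected with 100 nl of equal amounts of rat α, β and γ ENaC cRNAs (mutations in α only), 100 ng/μl total. Two-electrode voltage clamp was done 16–48 h post-injection. For other permeant cations, Na+ was replaced at the same concentration.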

[2] = tested on: ENaC mutants of α (S583), β (G525) or γ subunit (G537); details: mutations of α S583, β G525 or γ G537; ref Schild et al. 1997; cited from earlier work
αS589N ENaC mutant = target: T4, αS589N ENaC mutant (Rattus norvegicus, UniProt P37089+P37090+P37091, S589N); format: cell-based
T4 sequence (P37089 1-698 S589N): T1 sequence (P37089 1-698) with S589N
T4 sequence (P37090 1-638): T1 sequence (P37090 1-638)
T4 sequence (P37091 1-650): T1 sequence (P37091 1-650)
Method in brief: as §1

ENaC wt [3] = target: T1, ENaC wt; format: cell-based
Method in brief: as §1

αS589D ENaC mutant = target: T5, αS589D ENaC mutant (Rattus norvegicus, UniProt P37089+P37090+P37091, S589D); format: cell-based
T5 sequence (P37089 1-698 S589D): T1 sequence (P37089 1-698) with S589D
T5 sequence (P37090 1-638): T1 sequence (P37090 1-638)
T5 sequence (P37091 1-650): T1 sequence (P37091 1-650)
Method in brief: as §1

[4] = tested on: wt and mutant (αS589) ENaC channels; experiment: Block of ionic currents by 100 μM amiloride; format: cell-based, rat
Method in brief: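 Oocytes were co-injected with rat αβγ ENaC cRNAs (100 nl, 100 ng/μl total, equal amounts of each subunit) and recorded by two-electrode voltage clamp 16–48 h later. Amiloride-sensitive current was taken as the difference between currents with and without 100 μM amiloride in the bath.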

Q: With CS(=O)(=O)SCCN [MTSEA, aminoethyl methanethiosulfate] as the molecule, how does the “ratio of INa after MTSEA application relative to the initial INa” value (ENaC wt [1]) read?
A: 0.77 ± 0.33

Q: Which “amiloride block compared with wt” value (αE598A ENaC mutant) does the source give for N=C(N)NC(=O)c1nc(Cl)c(N)nc1N [amiloride] here?
A: not different from wt

Q: And the IC50 (αS589H ENaC mutant)?
A: 2800 ± 650 nM

Q: And the “increase of the IC50 for amiloride block (factor vs wt)” value (αS589H ENaC mutant; αS589H relative to ENaC wt)?
A: 16

Q: What about the “decrease of channel affinity for amiloride” value [2] of the same molecule?
A: two to three orders of magnitude

Q: What about the IC50 (αS589N ENaC mutant; IC50 for amiloride block of the NH4+ current, NH4+ current, n = 6–7) of the same molecule?
A: 190 ± 60 nM

Q: What about the IC50 (αS589N ENaC mutant; IC50 for amiloride block, Na+ as the main extracellular cation, n = 6–16) of the same molecule?
A: 440 ± 50 nM

Q: And the IC50 (ENaC wt [3])?
A: 180 ± 80 nM

Q: What about the IC50 (αS589D ENaC mutant) of the same molecule?
A: 100 ± 20 nM

Q: And the “block of ionic currents” value [4]?
A: completely blocked
